Most compounds without a hit are left out; they make up all but 1.2% or so of the library.
CAL PDZ FP-1 = CAL PDZ (human) peptide binding inhibition; inhibition, % at 24.9 µM; AID 602252; actives 0.92% (n = 300,000); purified CAL PDZ, TMR-peptide fluorescence polarization, 1 h;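 active = mean inhibition of at least 30% with at least half of replicates also reaching 30%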;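 note: 0% = DMSO neutral control and 100% = excess unlabeled competitor peptide PRC23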
CAL PDZ FP-2 = blocks peptide binding to human CAL PDZ domain; Q9HD26; purified CAL PDZ, TMR-peptide fluorescence polarization, 1 h; inhibition, % at 20 µM; actives 0.02% (n = 330,000);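 active = highest replicate inhibition of at least 40%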;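 note: plate controls were DMSO neutral control wells for no effect and unlabeled competitor peptide control wells for full effect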
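Control set: unlabelled peptide and DMSO controls / Material: purified CerCALP PDZ construct / Timing: 1 h incubation at room temperature before polarization reading / Doses: 20 µM, one dose / Detection: fluorescence polarization (mP)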
CaV13 FRET inh = Primary screen for inhibitors of IQ motif and Ca2+-dependent inactivation inhibitor domain binding in CACNA1D, Förster resonance energy transfer in living cells, … | inhibition, % at 12.3 µM | actives 0.098% (n = 340,000) | HEK cells, CFP/YFP FRET ICDI-IQ, plate reader, 10 min; percent FRET-ratio fall versus neutral wells | AID 743397;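 active = mean replicate inhibition of at least 30% and at least 1% of replicates passing that level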;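 note: 0% = median of the neutral control wells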
ARNT TACC3 PPI = ARNT/TACC3 interaction disruption | inhibition, % at 9.99 µM | AlphaScreen His-ARNT PAS-B/GST-TACC3 binding, luminescence; TACC3 fragment carries E629A point mutation | Q9Y6A5 | AID 623870 | actives 0.66% (n = 390,000);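 active = mean inhibition of replicates at least 50% and at least half of replicates each reaching 50%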;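 note: 0% = complete ARNT plus TACC3 wells and 100% = ARNT alone without TACC3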
* hit, by the source's call; x = no result given; + = active, no number.

SMILES | CAL PDZ FP-1 | CAL PDZ FP-2 | CaV13 FRET inh | ARNT TACC3 PPI
Cc1nc(Cl)cc(N/N=C/c2ccc(O)cc2O)n1 | -3 | 1 | -2 | 27*
COc1cc([N+](=O)[O-])ccc1NC(=O)CSc1ccccn1 | 2 | -1 | x | -2
Cc1ccccc1-c1nnc(SCC(=O)N(CC(C)C)c2c(N)n(CC(C)C)c(=O)[nH]c2=O)n1C | -3 | -2 | -4 | -4
COc1ccc(/C=N/NC(=O)C(=O)Nc2ccccn2)cc1OC | -1 | -1 | x | 0
Cc1ccccc1SCC(=O)NCC(c1ccc(F)cc1)N1CCOCC1 (stereo not drawn) | 53* | -1 | -5 | x
COCC1CCN(C(=O)c2ccc3oc(CCCc4ccccc4)nc3c2)C1 (stereo not drawn) | -3 | + | -5 | -8
NC1=NN=C(N2N=C(c3ccc(Br)cc3)CC2(O)C(F)(F)F)n2ncnc2C1 (stereo not drawn) | -4 | -1 | -6 | 0
CCCCCCn1cc(C(=O)O)c(=O)c2cc(F)c(N3CCN(C)CC3)cc21 | 30* | -1 | x | 31
O=C(CNC1CCCCC1)Nc1ccc([N+](=O)[O-])cc1C(=O)Nc1ccccc1F | 63* | -2 | -3 | 2
CCCNC(=O)CCc1c(C)nc2nc(-c3cc(OC)cc(OC)c3)nn2c1C | 46* | -1 | x | -4
Cc1ccc(Nc2nc(N)nc(CN3CCCCCC3)n2)cc1 | 1 | -2 | -6 | 50*
O=C(Nc1ccc(F)cc1)N[C@@H]1CC[C@H](CC(=O)N2CCOCC2)O[C@H]1CO | x | x | x | -14
COc1ccc(NC(=O)CC#N)cc1OC | 30* | x | -4 | -2
Cc1nnc(NC(=O)CSc2ccc3nnc(-c4ccccn4)n3n2)s1 | -3 | -2 | -9 | 40
Cn1nc(C(=O)Nc2nnc(C3CC3)s2)c2ccccc2c1=O | 2 | -2 | 6 | 4
CO[C@H]1CC[C@H]2CCOc3c(C#N)cccc3C(=O)N(C)C[C@H](C)C(=O)N(C)C[C@@H]1O2 | x | x | x | -5
CC(C)(C)N(Cc1ccccc1)C(=O)COC(=O)c1ccc(S(=O)(=O)N2CCOCC2)cc1 | 39* | 0 | -7 | 0
COc1ccc(NC(=O)n2ncc3c(C)cccc32)cc1 | 62* | x | -21 | -41
COc1ccc2nc(-c3ccc(N)cc3)[nH]c2c1 | x | -1 | -5 | 0
CC1=NN(C(N)=S)C(=O)C1N=Nc1ccccc1O (stereo not drawn) | -1 | -2 | -21 | 76*
CO[C@H]1CN(C)C(=O)c2cc(NS(C)(=O)=O)ccc2OC[C@H](C)N(CC2CC2)C[C@H]1C | x | x | x | -1
Cc1ccc(S(=O)(=O)CCC(=O)Nc2cccc(S(=O)(=O)N3CCCCCC3)c2)cc1 | 32* | -1 | -16 | x
COc1ccc(NC(=O)N(C)C[C@@H]2Oc3c(NC(=O)Nc4ccc5c(c4)OCO5)cccc3C(=O)N([C@@H](C)CO)C[C@@H]2C)cc1 | x | x | x | 0
O=C(CC1CC1)Nc1ccc2c(c1)[C@H]1C[C@@H](CC(=O)N3CCc4ccccc4C3)O[C@@H](CO)[C@H]1O2 | x | x | x | -2
CC(=NNc1nc2ccccc2o1)c1ncccn1 | 1 | -1 | -7 | 62*
SMILES | CAL PDZ FP-1 | CAL PDZ FP-2 | CaV13 FRET inh | ARNT TACC3 PPI
COC(=O)c1c(C)nc2nonc2c1N | 172* | 1 | -6 | -4
CCN(CC)CCCNc1nc(C)cc(COC)c1C#N | 0 | 1 | 45* | -6
COc1ccc(Nc2nc(N)nc(COc3ccc(OC)cc3)n2)cc1 | -8 | 0 | 0 | -4
NCC(O)COCCC12CC3CC(CC(C3)C1)C2 (stereo not drawn) | 39* | -2 | -4 | 2
COC(=O)C(NC(=O)c1ccco1)(Nc1nc(C2CC2)cs1)C(F)(F)F (stereo not drawn) | 37* | -2 | -2 | 17
COC(=O)Cc1nnc(Nc2cccc(C)c2)c2ccccc12 | 30* | -1 | 1 | 3
O=C(Cn1ncc(N2CCOCC2)c(Cl)c1=O)c1ccc(Cl)cc1 | 34* | 0 | -1 | -4
C[C@@H]1CN([C@H](C)CO)C(=O)c2cccc(NS(=O)(=O)c3ccc(F)cc3)c2O[C@@H]1CN(C)S(C)(=O)=O | x | x | x | -2
COCCNC(=O)C[C@@H]1CC[C@H]2[C@@H](COC[C@H](O)CN2C(=O)Nc2ccc3c(c2)OCO3)O1 | x | x | x | 6
Cc1nccn1CC(=O)N/N=C/c1c[nH]c2ccccc12 | 8 | 0 | -5 | -6
Cc1ccccc1-c1cnc2c(c1)C(=O)N([C@@H](C)CO)C[C@@H](C)[C@H](CN(C)CC1CCOCC1)O2 | x | x | x | -6
CCS(=O)(=O)NCC[C@@H]1CC[C@@H](NC(=O)C2CCCC2)[C@@H](CO)O1 | x | x | x | -5
CSC1=NSC2=NC(=O)/C(=C/c3coc4ccc(O)cc4c3=O)C(=N)N12 | -6 | -4 | 126* | 13
CC(Oc1ccc2c(c1)c1ccnc3c4ccccc4c(=O)n2c13)C(=O)NCCN1CCOCC1 (stereo not drawn) | -8 | -2 | x | 48*
Oc1ccc(CNc2ccccc2)c2cccnc12 | -5 | -3 | x | 48*
CCOc1cc(N(CC)CC)ccc1/C=C(/C#N)c1nc2ccccc2[nH]1 | 43* | 1 | -17 | 1
COc1ccccc1Nc1nc(NCCCCO)nc(N2CCCC2)n1 | -2 | -1 | -9 | 2
O=C(Nc1ccccc1)N[C@H](Cc1ccccc1)Cn1cc(CN2C(=O)COC[C@H]2c2ccccc2)nn1 | x | x | x | 1
CC(C)C(=O)NNC(=O)c1ccccn1 | x | 0 | -5 | 51*
CCN(CC)c1ccc2cc(C(N)=O)c(=O)oc2c1 | -2 | 0 | 33* | 24
C[C@@H]1CN([C@H](C)CO)C(=O)c2cc(NC(=O)Cc3ccccc3)ccc2O[C@H]1CN(C)Cc1ccc(Cl)c(Cl)c1 | x | x | x | 1
CC1=NC(C)(C)Cc2c(C)cccc21 | -4 | 0 | -6 | 13
Cc1cccn2c(=O)c3cc(C(=O)NCc4ccco4)c(=N)n(CCc4ccccc4)c3nc12 | -3 | 2 | 39* | 10
C[C@@H]1CN([C@@H](C)CO)C(=O)c2cc(NC(=O)NC3CCCCC3)ccc2O[C@@H](C)CCCCO[C@H]1CN(C)C(=O)Nc1ccccc1 | x | x | x | -10
CNC[C@@H]1OCCCC[C@@H](C)Oc2ccc(NS(=O)(=O)c3ccc(C)cc3)cc2C(=O)N([C@H](C)CO)C[C@@H]1C | x | x | x | -1
CCn1c(/C=C/c2ccccc2C)nc2ccccc2c1=O | 51* | 0 | -1 | 12
S=c1[nH]c2ccc(Cc3ccc4[nH]c(=S)[nH]c4c3)cc2[nH]1 | 0 | 1 | 42* | -5
CC12CCC(C(=O)N(CSC(=S)N/N=C\c3ccccc3O)C1=O)C2(C)C (stereo not drawn) | 2 | 0 | -2 | 66*
Cc1ccccc1-c1cnc2c(c1)C(=O)N([C@@H](C)CO)C[C@@H](C)[C@@H](CN(C)C(=O)CN(C)C)O2 | x | x | x | -2
COc1cc(O)c(/C=N/NC(=O)c2ccncc2)c(OC)c1[N+](=O)[O-] | x | 0 | -3 | 65*
